{"data": "Results of several laboratories", "rep main protease": "Replicase polyprotein 1ab, main protease (rep, Severe acute respiratory syndrome coronavirus 2, UniProt P0DTD1)", "rep methyltransferase": "Replicase polyprotein 1ab, methyltransferase (rep, Severe acute respiratory syndrome coronavirus 2, UniProt P0DTD1)", "note": "Protocols differ between the studies behind these lines."}
{"Structure (SMILES)": "COc1cc(-c2ccc(/N=N/c3ccc4c(S(=O)(=O)O)cc(S(=O)(=O)O)c(N)c4c3O)c(OC)c2)ccc1/N=N/c1ccc2c(S(=O)(=O)O)cc(S(=O)(=O)O)c(N)c2c1O", "target": "rep main protease", "effect on": "enzyme activity", "action": "inhibitor", "measurement": "IC50", "result": "9.82 µM"}
{"Structure (SMILES)": "CSc1ccc(N(Cc2cc(Cl)cs2)C(=O)Cc2cncc3ccccc23)cc1", "target": "rep main protease", "effect on": "binding", "technique": "MST", "measurement": "Kd", "result": "1.4 µM"}
{"Structure (SMILES)": "CCOC(=O)c1c(NC(=O)c2cc3ccccc3o2)sc(C)c1C", "target": "rep methyltransferase", "effect on": "enzyme activity", "action": "inhibitor", "measurement": "IC50", "result": "27.9 µM"}
{"Structure (SMILES)": "N=C(N)NN=C1C=CC(=NNC(N)=S)C=C1", "target": "rep main protease", "effect on": "enzyme activity", "action": "inhibitor", "measurement": "IC50", "result": "9.3 µM"}
{"Structure (SMILES)": "O=c1oc2cc(O)ccc2c2ccccc12", "target": "rep main protease", "effect on": "binding", "technique": "SPR", "measurement": "Kd", "result": "52.7 µM"}
{"Structure (SMILES)": "[H]/N=C(\\N/C(=N/[H])NCCCCCCNC(=N)NC(=N)Nc1ccc(Cl)cc1)Nc1ccc(Cl)cc1", "target": "rep methyltransferase", "effect on": "enzyme activity", "action": "inhibitor", "measurement": "IC50", "result": "43.7 µM"}
{"Structure (SMILES)": "CN1Cc2ccccc2[C@@H]2c3cccc4[nH]cc(c34)C[C@H]21", "target": "rep main protease", "effect on": "enzyme activity", "action": "inhibitor", "measurement": "IC50", "result": "> 20 µM"}
{"Structure (SMILES)": "COC(=O)c1c(NC(=O)c2cc3ccccc3o2)sc(C)c1C", "target": "rep methyltransferase", "effect on": "enzyme activity", "action": "inhibitor", "measurement": "IC50", "result": "22.8 µM"}
{"Structure (SMILES)": "COc1ccc(N(Cc2cc(Cl)cs2)C(=O)Cc2cncc3ccccc23)cc1", "target": "rep main protease", "effect on": "binding", "technique": "MST", "measurement": "Kd", "result": "1.5 µM"}
